Test results: ChEMBL document CHEMBL5058577, “EUbOPEN Chemogenomics Library 2 (Multiplex)” (2022)

System: U2OS
Test: Multiplex assay against U2OS
Type: toxicity, cell-based
Details: human
Summary of the method: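 Live cells were stained at seeding with Hoechst33342, BioTracker Green Microtubule Cytoskeleton Dye, MitoTracker Red and Annexin V Alexa Fluor 680, then imaged on a CQ1 microscope at 37°C and 5% CO2 after compound addition. CellPathfinder machine-learning gating split cells into Hoechst high-intensity objects or normal cells. Normal cells were split into healthy, pyknosed or fragmented nuclei, and pyknosed cells into mitotic or apoptotic. Tubulin, mitochondrial-mass and membrane-permeability phenotypes are per cents of healthy-nucleus cells.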

[1] = 12 h, 1 µM, compound concentration 1 uM, replicate 1
[2] = 12 h, 1 µM, compound concentration 1 uM, replicate 2
[3] = 12 h, 10 µM, compound concentration 10 uM, replicate 1
[4] = 12 h, 10 µM, compound concentration 10 uM, replicate 2
[5] = 24 h, 1 µM, compound concentration 1 uM, replicate 1
[6] = 24 h, 1 µM, compound concentration 1 uM, replicate 2
[7] = 24 h, 10 µM, compound concentration 10 uM, replicate 1
[8] = 24 h, 10 µM, compound concentration 10 uM, replicate 2
[9] = 48 h, 1 µM, compound concentration 1 uM, replicate 1
[10] = 48 h, 1 µM, compound concentration 1 uM, replicate 2
[11] = 48 h, 10 µM, compound concentration 10 uM, replicate 1
[12] = 48 h, 10 µM, compound concentration 10 uM, replicate 2

SMILES: COc1cccc2c1c(NS(=O)(=O)c1ccc(Cl)s1)nn2Cc1cccc(CNC(=O)C(C)(C)O)c1
- Population Apoptotic (%) [1]: 86%
- Population Fragmented Nuclei (%) [1]: 23%
- Population Healthy Nuclei (%) [1]: 67%
- Population Hoechst High Intensity Objects (%) [1]: 3%
- Population Membrane Permeable-Phenotype (%) [1]: 4%
- Population Mitochondria Different-Phenotype (%) [1]: 1%
- Population Mitotic Cells (%) [1]: 13%
- Population Normal (%) [1]: 96%
- Population Pyknosed Nuclei (%) [1]: 9%
- Population Tubulin-Different-Phenotype (%) [1]: 1%
- Total Cell Count [1]: 261
- Population Apoptotic (%) [2]: 81%
- Population Fragmented Nuclei (%) [2]: 29%
- Population Healthy Nuclei (%) [2]: 64%
- Population Hoechst High Intensity Objects (%) [2]: 6%
- Population Membrane Permeable-Phenotype (%) [2]: 7%
- Population Mitochondria Different-Phenotype (%) [2]: 3%
- Population Mitotic Cells (%) [2]: 18%
- Population Normal (%) [2]: 93%
- Population Pyknosed Nuclei (%) [2]: 5%
- Population Tubulin-Different-Phenotype (%) [2]: 6%
- Total Cell Count [2]: 201
- Population Apoptotic (%) [3]: 76%
- Population Fragmented Nuclei (%) [3]: 26%
- Population Healthy Nuclei (%) [3]: 65%
- Population Hoechst High Intensity Objects (%) [3]: 1%
- Population Membrane Permeable-Phenotype (%) [3]: 6%
- Population Mitochondria Different-Phenotype (%) [3]: 2%
- Population Mitotic Cells (%) [3]: 23%
- Population Normal (%) [3]: 98%
- Population Pyknosed Nuclei (%) [3]: 8%
- Population Tubulin-Different-Phenotype (%) [3]: 4%
- Total Cell Count [3]: 264
- Population Apoptotic (%) [4]: 83%
- Population Fragmented Nuclei (%) [4]: 25%
- Population Healthy Nuclei (%) [4]: 70%
- Population Hoechst High Intensity Objects (%) [4]: 5%
- Population Membrane Permeable-Phenotype (%) [4]: 8%
- Population Mitochondria Different-Phenotype (%) [4]: 3%
- Population Mitotic Cells (%) [4]: 16%
- Population Normal (%) [4]: 94%
- Population Pyknosed Nuclei (%) [4]: 4%
- Population Tubulin-Different-Phenotype (%) [4]: 2%
- Total Cell Count [4]: 140
- Population Apoptotic (%) [5]: 96%
- Population Fragmented Nuclei (%) [5]: 20%
- Population Healthy Nuclei (%) [5]: 70%
- Population Hoechst High Intensity Objects (%) [5]: 1%
- Population Membrane Permeable-Phenotype (%) [5]: 5%
- Population Mitochondria Different-Phenotype (%) [5]: 1%
- Population Mitotic Cells (%) [5]: 3%
- Population Normal (%) [5]: 98%
- Population Pyknosed Nuclei (%) [5]: 8%
- Population Tubulin-Different-Phenotype (%) [5]: 3%
- Total Cell Count [5]: 307
- Population Apoptotic (%) [6]: 90%
- Population Fragmented Nuclei (%) [6]: 28%
- Population Healthy Nuclei (%) [6]: 66%
- Population Hoechst High Intensity Objects (%) [6]: 5%
- Population Membrane Permeable-Phenotype (%) [6]: 8%
- Population Mitochondria Different-Phenotype (%) [6]: 3%
- Population Mitotic Cells (%) [6]: 9%
- Population Normal (%) [6]: 94%
- Population Pyknosed Nuclei (%) [6]: 4%
- Population Tubulin-Different-Phenotype (%) [6]: 6%
- Total Cell Count [6]: 242
- Population Apoptotic (%) [7]: 90%
- Population Fragmented Nuclei (%) [7]: 25%
- Population Healthy Nuclei (%) [7]: 64%
- Population Hoechst High Intensity Objects (%) [7]: 1%
- Population Membrane Permeable-Phenotype (%) [7]: 5%
- Population Mitochondria Different-Phenotype (%) [7]: 3%
- Population Mitotic Cells (%) [7]: 10%
- Population Normal (%) [7]: 98%
- Population Pyknosed Nuclei (%) [7]: 10%
- Population Tubulin-Different-Phenotype (%) [7]: 2%
- Total Cell Count [7]: 304
- Population Apoptotic (%) [8]: 88%
- Population Healthy Nuclei (%) [8]: 68%
- Population Hoechst High Intensity Objects (%) [8]: 5%
- Population Membrane Permeable-Phenotype (%) [8]: 8%
- Population Mitochondria Different-Phenotype (%) [8]: 4%
- Population Mitotic Cells (%) [8]: 11%
- Population Normal (%) [8]: 94%
- Population Pyknosed Nuclei (%) [8]: 5%
- Total Cell Count [8]: 167
- Population Apoptotic (%) [9]: 95%
- Population Fragmented Nuclei (%) [9]: 14%
- Population Healthy Nuclei (%) [9]: 76%
- Population Hoechst High Intensity Objects (%) [9]: 1%
- Population Membrane Permeable-Phenotype (%) [9]: 4%
- Population Mitochondria Different-Phenotype (%) [9]: 1%
- Population Mitotic Cells (%) [9]: 4%
- Population Normal (%) [9]: 98%
- Population Pyknosed Nuclei (%) [9]: 9%
- Population Tubulin-Different-Phenotype (%) [9]: 2%
- Total Cell Count [9]: 463
- Population Apoptotic (%) [10]: 74%
- Population Fragmented Nuclei (%) [10]: 22%
- Population Healthy Nuclei (%) [10]: 68%
- Population Hoechst High Intensity Objects (%) [10]: 7%
- Population Membrane Permeable-Phenotype (%) [10]: 5%
- Population Mitochondria Different-Phenotype (%) [10]: 4%
- Population Mitotic Cells (%) [10]: 25%
- Population Normal (%) [10]: 92%
- Population Tubulin-Different-Phenotype (%) [10]: 5%
- Total Cell Count [10]: 314
- Population Apoptotic (%) [11]: 93%
- Population Fragmented Nuclei (%) [11]: 20%
- Population Healthy Nuclei (%) [11]: 71%
- Population Hoechst High Intensity Objects (%) [11]: 2%
- Population Membrane Permeable-Phenotype (%) [11]: 5%
- Population Mitochondria Different-Phenotype (%) [11]: 2%
- Population Mitotic Cells (%) [11]: 6%
- Population Normal (%) [11]: 97%
- Population Pyknosed Nuclei (%) [11]: 8%
- Population Tubulin-Different-Phenotype (%) [11]: 3%
- Total Cell Count [11]: 413
- Population Apoptotic (%) [12]: 100%
- Population Fragmented Nuclei (%) [12]: 22%
- Population Hoechst High Intensity Objects (%) [12]: 3%
- Population Mitochondria Different-Phenotype (%) [12]: 3%
- Population Mitotic Cells (%) [12]: 0%
- Population Normal (%) [12]: 96%
- Population Pyknosed Nuclei (%) [12]: 5%
- Total Cell Count [12]: 235
